For 17 compounds, MIC and Activity results are on record in ChEMBL document CHEMBL3244289, “Synthesis and antibacterial activity of 2'-substituted chelocardin analogues” (1979).

Activity calls are given as the source filed them.

Assay [1] relates to Salmonella typhi. The experiment in a line: Antibacterial activity against Salmonella typhi by two-fold agar dilution method. Type of assay: functional, Salmonella enterica subsp. enterica serovar Typhi. The settings on record: Salmonella enterica. The gist of the method:
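MIC in µg/mL by twofold serial agar dilution on brain-heart infusion agar.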
On the technique in general: In agar dilution the substance is mixed into plates at graded concentrations.

In assay [2] the test system is Proteus vulgaris. The experiment in a line: Antibacterial activity against Proteus vulgaris by two-fold agar dilution method. Format: functional. A digest of the protocol: (§1)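 MIC determined by twofold serial dilution in brain-heart infusion agar. Values are reported in µg/mL.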
Assay [3] deals with Pseudomonas aeruginosa. The experiment in a line: Antibacterial activity against Pseudomonas aeruginosa by two-fold agar dilution method. Type of assay: functional, organism-based. The gist of the method: as §1
Assay [4] relates to Staphylococcus aureus. The assay can be described thus: Antibacterial activity against Staphylococcus aureus 45 by two-fold agar dilution method. Format: functional. The gist of the method: as §1
In assay [5] the test system is Pasteurella multocida. The assay can be described thus: Antibacterial activity against Pasteurella multocida 10544 by two-fold agar dilution method. Format: functional. The gist of the method: as §1
The subject of assay [6] is Streptococcus pyogenes. The assay can be described thus: Antibacterial activity against Streptococcus pyogenes C-203 by two-fold agar dilution method. Type of assay: functional. A digest of the protocol:
as §1

Assay [7] concerns Klebsiella pneumoniae. The assay can be described thus: Antibacterial activity against Klebsiella pneumoniae 8045 by two-fold agar dilution method. Format: functional. The gist of the method:
as §1

The test system of assay [8] is Escherichia coli. The assay can be described thus: Antibacterial activity against Escherichia coli Juhl by two-fold agar dilution method. Format: functional. A digest of the protocol: as §1
Assay [9] deals with Proteus mirabilis. The experiment in a line: Antibacterial activity against Proteus mirabilis by two-fold agar dilution method. Format: functional. A digest of the protocol: as §1
For assay [10], the system named is Enterococcus. The experiment in a line: Antibacterial activity against Enterococcus 89 by two-fold agar dilution method. Format: functional. The gist of the method: as §1
Assay [11] relates to Staphylococcus aureus. The experiment in a line: Antibacterial activity against Staphylococcus aureus Smith by two-fold agar dilution method. Format: functional. A digest of the protocol: as §1

As a reminder, the MIC is the smallest concentration in the dilution series that meets the test's criterion for growth inhibition. Low values mean greater potency, high ones weaker potency. In the case of `C/C(=N\Nc1ccccc1)C1=C(O)[C@H](N)[C@@H]2Cc3c(c(O)c4c(O)c(C)ccc4c3C)C(=O)[C@]2(O)C1=O.Cl`, the MIC in [1] was 25 µg/mL; in [2], 50 µg/mL; in assay [4], 6.2 µg/mL; in assay [5], 0.78 µg/mL; in [6] it was 6.2 µg/mL; in [7], 12.5 µg/mL. The MIC stood at 50 µg/mL in assay [8], 50 µg/mL in assay [9], 12.5 µg/mL in assay [10] and 6.2 µg/mL in assay [11]. The outcome in [3] was inactive.

Take `C/C(=N\c1ccccc1)C1=C(O)[C@H](N)[C@@H]2Cc3c(c(O)c4c(O)c(C)ccc4c3C)C(=O)[C@]2(O)C1=O.Cl`: the MIC in [1] is 6.2 µg/mL; in assay [2], 6.2 µg/mL; in assay [4] it was 12.5 µg/mL; in assay [5] it was 1.56 µg/mL; in assay [6], 12.5 µg/mL; in assay [7], 12.5 µg/mL. Besides, the MIC came out at 25 µg/mL in assay [8], 6.2 µg/mL in [9], 25 µg/mL in [10] and 12.5 µg/mL in assay [11]. Besides, the result in assay [3] was inactive.

On to `C/C(=N\c1ccc(F)cc1)C1=C(O)[C@H](N)[C@@H]2Cc3c(c(O)c4c(O)c(C)ccc4c3C)C(=O)[C@]2(O)C1=O.Cl`, for which the MIC was determined as 1.5 µg/mL in [1]; 1.56 µg/mL in assay [2]; 12.5 µg/mL in assay [4]; 0.39 µg/mL in assay [5]; 3.1 µg/mL in assay [6]; 1.56 µg/mL in assay [7]. Moreover, the MIC in assay [8] worked out at 6.2 µg/mL; in assay [9] it was 3.1 µg/mL; in [10] it was 12.5 µg/mL; in assay [11], 6.2 µg/mL. For the same compound, the result in assay [3] was inactive.

For the compound `C/C(=N\c1ccc(C(=O)O)cc1)C1=C(O)[C@H](N)[C@@H]2Cc3c(c(O)c4c(O)c(C)ccc4c3C)C(=O)[C@]2(O)C1=O.Cl`, the MIC in [1] is 1.5 µg/mL; in assay [2], 1.56 µg/mL; in assay [4] it was 6.2 µg/mL; in assay [5], 0.39 µg/mL; in assay [6], 3.1 µg/mL; in assay [7], 1.56 µg/mL. Further, the MIC in assay [8] came out at 6.2 µg/mL; in assay [9] it was 3.1 µg/mL; in [10], 6.2 µg/mL; in assay [11], 3.1 µg/mL. In assay [3], the outcome was inactive.

With `C/C(=N\NC(=O)c1cccnc1)C1=C(O)[C@H](N)[C@@H]2Cc3c(c(O)c4c(O)c(C)ccc4c3C)C(=O)[C@]2(O)C1=O.Cl`, the MIC was 100 µg/mL in assay [1]; more than 100 µg/mL in assay [2]; more than 100 µg/mL in assay [4]; 12.5 µg/mL in assay [5]; 100 µg/mL in assay [6]; 100 µg/mL in assay [7]. The MIC in assay [8] was 100 µg/mL; in assay [9] it was more than 100 µg/mL; in assay [10], more than 100 µg/mL; in assay [11], more than 100 µg/mL. Also, the result in assay [3] was inactive.

For the compound `C/C(=N\NC(=O)c1ccncc1)C1=C(O)[C@H](N)[C@@H]2Cc3c(c(O)c4c(O)c(C)ccc4c3C)C(=O)[C@]2(O)C1=O.Cl` (stereo in doubt), the MIC in assay [1] amounted to 12.5 µg/mL; in assay [2] it was 12.5 µg/mL; in assay [4] it was 50 µg/mL; in assay [5], 6.2 µg/mL; in assay [6] it was 12.5 µg/mL; in [7], 12.5 µg/mL. In addition, the MIC in assay [8] stood at 50 µg/mL; in [9], 12.5 µg/mL; in assay [10] it was 50 µg/mL; in assay [11] it was 50 µg/mL. Also, the outcome in assay [3] was inactive.

Consider `COc1ccc(/N=C(\C)C2=C(O)[C@H](N)[C@@H]3Cc4c(c(O)c5c(O)c(C)ccc5c4C)C(=O)[C@]3(O)C2=O)cc1.Cl`, for which the MIC in [1] came to 3.1 µg/mL; in assay [2], 3.1 µg/mL; in assay [4] it was 12.5 µg/mL; in assay [5], 0.78 µg/mL; in [6], 3.1 µg/mL; in [7], 3.1 µg/mL. Also, the MIC was found to be 25 µg/mL in assay [8], 6.2 µg/mL in assay [9], 6.2 µg/mL in [10] and 12.5 µg/mL in assay [11]. In [3], the result was inactive.

Take `C/C(=N\NCCN(C)C)C1=C(O)[C@H](N)[C@@H]2Cc3c(c(O)c4c(O)c(C)ccc4c3C)C(=O)[C@]2(O)C1=O.Cl`: the MIC in assay [1] came out at 25 µg/mL; in assay [2], 25 µg/mL; in assay [4], 50 µg/mL; in assay [5] it was 3.1 µg/mL; in assay [6], 50 µg/mL; in assay [7], 25 µg/mL. Besides, the MIC in [8] came out at 50 µg/mL; in assay [9], 25 µg/mL; in [10] it was 100 µg/mL; in assay [11], 50 µg/mL. In [3], the outcome was inactive.

With `C/C(=N\NC(=O)c1ccco1)C1=C(O)[C@H](N)[C@@H]2Cc3c(c(O)c4c(O)c(C)ccc4c3C)C(=O)[C@]2(O)C1=O.Cl` (stereo in doubt), the MIC in assay [1] is 25 µg/mL; in assay [2], 50 µg/mL; in assay [4] it was more than 100 µg/mL; in assay [5] it was 3.1 µg/mL; in assay [6], 50 µg/mL; in [7], 50 µg/mL. In addition, the MIC in assay [8] is more than 100 µg/mL; in assay [9], 50 µg/mL; in assay [10] it was more than 100 µg/mL; in assay [11], more than 100 µg/mL. Moreover, the result in assay [3] was inactive.

Consider `CCCNC(=O)N/N=C(\C)C1=C(O)[C@H](N)[C@@H]2Cc3c(c(O)c4c(O)c(C)ccc4c3C)C(=O)[C@]2(O)C1=O.Cl`, for which the MIC turned out to be 6.2 µg/mL in assay [1]; 6.2 µg/mL in assay [2]; 25 µg/mL in assay [4]; 0.78 µg/mL in assay [5]; 12.5 µg/mL in assay [6]; 6.2 µg/mL in assay [7]. The MIC was 25 µg/mL in assay [8], 6.2 µg/mL in assay [9], 50 µg/mL in [10] and 25 µg/mL in assay [11]. The result in assay [3] was inactive.

On to `C/C(=N\NC(=O)CC#N)C1=C(O)[C@H](N)[C@@H]2Cc3c(c(O)c4c(O)c(C)ccc4c3C)C(=O)[C@]2(O)C1=O.Cl`, for which the MIC in assay [1] amounted to 12.5 µg/mL; in assay [2] it was 12.5 µg/mL; in assay [4], 50 µg/mL; in assay [5] it was 1.56 µg/mL; in [6] it was 50 µg/mL; in [7], 12.5 µg/mL. Moreover, the MIC in [8] was 50 µg/mL; in assay [9], 12.5 µg/mL; in assay [10], 50 µg/mL; in assay [11] it was 50 µg/mL. Besides, the outcome in assay [3] was inactive.

For the compound `CNC(=O)N/N=C(\C)C1=C(O)[C@H](N)[C@@H]2Cc3c(c(O)c4c(O)c(C)ccc4c3C)C(=O)[C@]2(O)C1=O.Cl`, the MIC in [1] stood at 25 µg/mL; in [2], 25 µg/mL; in assay [4] it was 50 µg/mL; in [5] it was 3.1 µg/mL; in assay [6], 25 µg/mL; in [7] it was 12.5 µg/mL. The MIC in [8] was determined as 50 µg/mL; in [9], 50 µg/mL; in assay [10], 50 µg/mL; in [11], 25 µg/mL. Besides, the outcome in [3] was inactive.

With `C/C(=N\c1ccc(CC(=O)O)cc1)C1=C(O)[C@H](N)[C@@H]2Cc3c(c(O)c4c(O)c(C)ccc4c3C)C(=O)[C@]2(O)C1=O.Cl`, the MIC worked out at 1.5 µg/mL in assay [1]; 1.56 µg/mL in assay [2]; 6.2 µg/mL in assay [4]; 0.39 µg/mL in assay [5]; 3.1 µg/mL in assay [6]; 1.56 µg/mL in [7]. Moreover, the MIC in assay [8] was determined as 6.2 µg/mL; in assay [9], 3.1 µg/mL; in assay [10] it was 12.5 µg/mL; in assay [11], 6.2 µg/mL. In addition, in assay [3], the outcome was inactive.

For `C=CCNC(=O)N/N=C(\C)C1=C(O)[C@H](N)[C@@H]2Cc3c(c(O)c4c(O)c(C)ccc4c3C)C(=O)[C@]2(O)C1=O.Cl`, the MIC in assay [1] amounted to 12.5 µg/mL; in [2], 12.5 µg/mL; in [4], 25 µg/mL; in assay [5], 0.78 µg/mL; in assay [6] it was 12.5 µg/mL; in assay [7] it was 6.2 µg/mL. Moreover, the MIC turned out to be 25 µg/mL in [8], 6.2 µg/mL in [9], 50 µg/mL in [10] and 25 µg/mL in assay [11]. In assay [3], the result was inactive.

`COc1ccc(C(=O)N/N=C(\C)C2=C(O)[C@H](N)[C@@H]3Cc4c(c(O)c5c(O)c(C)ccc5c4C)C(=O)[C@]3(O)C2=O)cc1.Cl` (stereo in doubt): the MIC in assay [1] turned out to be 25 µg/mL; in assay [2] it was 25 µg/mL; in assay [4] it was 100 µg/mL; in assay [5], 3.1 µg/mL; in [6], 50 µg/mL; in assay [7], 50 µg/mL. Besides, the MIC is 100 µg/mL in assay [8], 25 µg/mL in [9], more than 100 µg/mL in assay [10] and 100 µg/mL in [11]. Also, the result in [3] was inactive.

On to `C/C(=N\NC(=O)c1ccccc1O)C1=C(O)[C@H](N)[C@@H]2Cc3c(c(O)c4c(O)c(C)ccc4c3C)C(=O)[C@]2(O)C1=O.Cl`, for which the MIC in assay [1] was more than 100 µg/mL; in assay [2], more than 100 µg/mL; in assay [4] it was more than 100 µg/mL; in [5], 25 µg/mL; in [6] it was more than 100 µg/mL; in assay [7] it was more than 100 µg/mL. For the same compound, the MIC in [8], in [9], in assay [10] and in assay [11] was more than 100 µg/mL each time. Besides, the result in [3] was inactive.

Turning to `C/C(=N\N1CCOCC1)C1=C(O)[C@H](N)[C@@H]2Cc3c(c(O)c4c(O)c(C)ccc4c3C)C(=O)[C@]2(O)C1=O.Cl`, the MIC in [1] is 3.1 µg/mL; in [2], 6.2 µg/mL; in [4] it was 12.5 µg/mL; in assay [5] it was 0.78 µg/mL; in assay [6] it was 12.5 µg/mL; in assay [7] it was 6.2 µg/mL. For the same compound, the MIC in [8] is 25 µg/mL; in [9], 12.5 µg/mL; in [10], 12.5 µg/mL; in assay [11], 12.5 µg/mL. For the same compound, in assay [3], the result was inactive.
